Measurements of several laboratories.
Each line is one published result; the experiments were not run side by side.
Observed: microbial growth

| SMILES | organism | method | strain | time | MIC |
| --- | --- | --- | --- | --- | --- |
| C=CCn1c(-c2ccc(OC)c(OC)c2)nc2ccccc21 | Aspergillus niger |  | ATCC16404 |  | 512 µg/mL |
| CC[C@@H]([C@H](C)O)n1ncn(-c2ccc(N3CCN(c4ccc(OC[C@@H]5CO[C@@](Cn6cncn6)(c6ccc(F)cc6F)C5)cc4)CC3)cc2)c1=O | Aspergillus brasiliensis |  | ATCC16404 | 72 h | < 0.3 µM |
| CC1=NN(CNc2ccc(O)cc2)C(=O)C1=NNn1c(-c2ccccc2)nc2ccccc2c1=O | Aspergillus niger | broth dilution |  |  | 107 µM |
| Cc1ccc(C)n1-c1ccc(-c2nnc(-c3ccc(N(C)C)cc3)[nH]2)cc1 | Aspergillus niger | broth dilution | ATCC6275 |  | 62.5 µg/mL |
| CCCCCCCCCCCCCCN1CCNCC1 | Lodderomyces parapsilosis |  | ATCC22019 |  | 0.975 µg/mL |
| Cc1ccc2nc(-c3ccc([N+](=O)[O-])cc3)n(Cc3ccccc3Cl)c2c1 | Aspergillus niger |  | ATCC16404 |  | 128 µg/mL |
| CN1CCNCC1 | Lodderomyces parapsilosis | broth dilution | ATCC22019 | 48 h | > 31.3 µg/mL |
| Cc1ccc2nc(-c3ccc([N+](=O)[O-])cc3)[nH]c2c1 | Aspergillus niger |  | ATCC16404 |  | 512 µg/mL |
| CCCCCCCCN1CCN(CC(O)(Cn2cncn2)c2ccc(F)cc2F)CC1 (stereo not shown) | Lodderomyces parapsilosis | broth dilution | ATCC22019 | 48 h | 0.03 µg/mL |
| C=CCn1c(-c2ccc([N+](=O)[O-])cc2)nc2ccccc21 | Aspergillus niger |  | ATCC16404 |  | 256 µg/mL |
| Cc1ccc(C)n1-c1ccc(-c2nnc(-c3ccccc3[N+](=O)[O-])[nH]2)cc1 | Aspergillus niger | broth dilution | ATCC6275 |  | 31.2 µg/mL |
| Cc1ccc2nc(-c3ccc(Cl)cc3)[nH]c2c1 | Aspergillus niger |  | ATCC16404 |  | 256 µg/mL |
| Cc1cc(C)n(C(=O)c2ccc(-n3c(C)ccc3C)cc2)n1 | Aspergillus niger | broth dilution | ATCC6275 |  | > 500 µg/mL |
| Cc1ccc2nc(-c3cccc(O)c3)[nH]c2c1 | Aspergillus niger |  | ATCC16404 |  | 128 µg/mL |
| CCCCCCCCCCCCCCN1CCOCC1 | Lodderomyces parapsilosis | broth dilution | ATCC22019 | 48 h | > 31.3 µg/mL |
| Cc1ccc(C)n1-c1ccc(-c2nnco2)cc1 | Aspergillus niger | broth dilution | ATCC6275 |  | 125 µg/mL |
| CCCCCCCCN1CCNCC1 | Lodderomyces parapsilosis | broth dilution | ATCC22019 | 48 h | > 31.3 µg/mL |
| C=CCn1c(-c2ccc(Cl)cc2)nc2ccccc21 | Aspergillus niger |  | ATCC16404 |  | 512 µg/mL |
| Cc1ncc([N+](=O)[O-])n1CCO | Bacteroides fragilis | agar dilution |  | 48 h | 1 µg/mL |
| CCCCCCCCCCCCN1CCNCC1 | Lodderomyces parapsilosis | broth dilution | ATCC22019 | 48 h | 1.95 µg/mL |
| CC1=NN(CNc2ccccc2[N+](=O)[O-])C(=O)C1=NNn1c(-c2ccccc2)nc2ccccc2c1=O | Aspergillus niger | broth dilution |  |  | 50.4 µM |
| CCOCCn1cnc2nc(NCc3ccc(Cl)c(Cl)c3)[nH]c(=O)c21 | Bacteroides fragilis | agar dilution |  | 48 h | > 32 µg/mL |
| CCOc1ccc(-c2nc3ccccc3n2Cc2ccccc2)cc1 | Aspergillus niger |  | ATCC16404 |  | 256 µg/mL |
| CCCCCCCCCCCN1CCN(CC(O)(Cn2cncn2)c2ccc(F)cc2F)CC1 (stereo not shown) | Lodderomyces parapsilosis | broth dilution | ATCC22019 | 48 h | 0.24 µg/mL |
| O=c1[nH]c(NCc2ccc(Cl)c(Cl)c2)nc2ncn(CCCCCN3CCOCC3)c12 | Bacteroides fragilis | agar dilution |  | 48 h | > 32 µg/mL |
